Measurements pooled from the literature.
Each line is one published result; the experiments were not run side by side.
Target: BDNF/NT-3 growth factors receptor (NTRK2, Homo sapiens, UniProt Q16620)

SMILES	assay	conditions	remaining binding [%]
COc1ccnn2ncc(-c3ccnc(N(C)C)n3)c12	binding	1 µM	87
Cc1cnc(Nc2ccc(C(=O)N3CCC(N4CCCC4)CC3)cc2)nc1-c1cc2ccccc2s1	binding, competition with immobilised ligand	1 µM	4.1
COc1cnc(Nc2cccc(S(N)(=O)=O)c2)nc1N1CCN(c2ccccc2)C(=O)C1	binding, competition with immobilised ligand	1 µM	100
CCOCCn1cc(C(=O)Nc2ccc(-n3nc(-c4cccnc4)cc3C(F)(F)F)cn2)ccc1=O	cell-free assay, competition with immobilised ligand	1 µM	100
O=C(NCC1CCOCC1)c1n[nH]cc1NC(=O)c1c(F)cccc1F	binding, competition with immobilised ligand	1 µM	100
O=C(NCc1ncc(C(F)(F)F)cc1Cl)c1ccc2c(c1)C1(CCS(=O)(=O)CC1)[C@@H](C1CC1)N2S(=O)(=O)c1ccc(F)cc1	cell-free assay, competition with immobilised ligand	1 µM	71
CCN1CCN(Cc2ccc(C(=O)Nc3ccc(C)c(Oc4ccc5c(c4)CC(=O)N5)c3)cc2C(F)(F)F)CC1	binding, competition with immobilised ligand	1 µM	81
FC(F)(F)Oc1cccc(-c2cnc3ccc(-c4ccncc4)nn23)c1	cell-free assay, competition with immobilised ligand	5 µM	8.9
O=C(Nc1cnc(Oc2ccc(F)cc2)nc1)N1CCc2ncccc2[C@@H]1c1ccc(F)cc1	cell-free assay, competition with immobilised ligand	1 µM	100
C[C@H]1CCN(c2nccc(-c3cnn4ncccc34)n2)C1	binding	1 µM	61
CNC(=O)[C@@H]1CC[C@@H](n2c(-c3ccc4cnccc4c3)nc3ccc(C(=O)NCc4cccc(C(N)=O)c4)cc32)C1	binding, competition with immobilised ligand	1 µM	100
CN(C)c1nccc(-c2cnc3ncccn23)n1	binding	1 µM	65
O=C(c1ccc(Nc2nccc(-c3cc4ccccc4s3)n2)cc1)N1CCC(N2CCCC2)CC1	binding, competition with immobilised ligand	1 µM	59
CCCCN(CCCC)C(=O)CN1C[C@@H](c2cc(OC)c3c(c2)OCO3)[C@H](C(=O)O)[C@H]1CC(C)(C)CCC	cell-free assay, competition with immobilised ligand	1 µM	98.3
O=C(NCCCN1CCOCC1)c1ccc(Nc2nccc(-c3cc4ccccc4s3)n2)cc1	binding, competition with immobilised ligand	1 µM	69
N[C@H]1CCN(c2nccc(-c3cnn4ncccc34)n2)C1	binding	1 µM	100
CSc1cccnc1N1CCN(Cc2nc3ccccc3[nH]2)CC1	cell-free assay, competition with immobilised ligand	1 µM	100
CC1CCCN1c1nccc(-c2cnn3ncccc23)n1 (stereo not drawn)	binding	1 µM	100
O=C(NC[C@@H]1[C@H]2CN(C(=O)OCc3cc(C(F)(F)F)cc(C(F)(F)F)c3)C[C@@H]12)c1ccc2[nH]nnc2c1	cell-free assay, competition with immobilised ligand	1 µM	99
CN(C)c1ncc(F)c(-c2cnn3ncccc23)n1	binding	1 µM	64
C[C@@H](c1ccc(-n2cnc3c(N)ncnc32)cc1)N1CCc2nn(C)c(Cc3ccccc3)c2C1=O	binding, competition with immobilised ligand	0.1 µM	24
